Reference: ChEMBL document CHEMBL1153617, “Synthesis of new acridines and hydrazones derived from cyclic beta-diketone for cytotoxic and antiviral evaluation” (2009)

Tests used:
Design in all cases: scale not given: the % may be the effect or the level left
[1] = test system: Hepatovirus A; assay: Antiviral activity against HAV MBB in human HepG2 cells assessed as reduction in viral titer at 10 ug/ml by plaque reduction assay; format: functional, Human hepatitis A virus Hu/Northern Africa/MBB/1978
How it was run: (§1)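 HAV pre-mixed with compound (10 or 20 µg/10⁵ cells; virus at 10⁴ PFU/ml final), held overnight at 4 °C. Mixture inoculated onto HepG2 monolayers grown 2 days at 37 °C, then 1 h contact. Overlay of MEM with 1% agarose, incubated at 37 °C until plaques formed. Formalin-fixed, crystal violet-stained. Plaques counted; % reduction calculated against untreated virus control.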

[2] = test system: Hepatovirus A; assay: Antiviral activity against HAV MBB in human HepG2 cells assessed as reduction in viral titer at 20 ug/ml by plaque reduction assay; format: functional, Human hepatitis A virus Hu/Northern Africa/MBB/1978; how it was run: as §1
[3] = test system: HepG2; assay: Cytotoxicity against human HepG2 cells assessed as reduction in cell growth at 10 umol/ml after 24 hrs by MTT assay relative to control; format: functional
How it was run: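 HepG2 grown in RPMI-1640 with 10% FCS. Cells taken at ~80% confluence, seeded 3×10³/well, incubated overnight at 37 °C, 5% CO₂. Compound exposure 24 h. Then PBS wash and MTT (0.5 mg/ml) for 4 h. Crystals dissolved in DMSO, OD read at 570 nm (reference 690 nm). Reported as % reduction in cell growth versus untreated control.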

How did the Activity [1] turn out when `CC1(C)CC(=O)C=C(NCC(=O)N/N=C\c2ccccc2)C1` was run?
The Activity was 56.6%.

And the Activity [2]?
Its Activity is 58.4%.

What does the source list for `COc1ccc(/C=N\NC(=O)CNC2=CC(=O)CC(C)(C)C2)cc1`?
Activity [3]: 16.99%; Activity [1]: 24.5%; Activity [2]: 36.2%

Which Activity [1] does the source give for `CC1(C)CC(=O)C=C(NCC(=O)N/N=C\c2ccc([N+](=O)[O-])cc2)C1` here?
The Activity was 39.6%.

What about the Activity [2] of the same molecule?
The Activity was 43.3%.

With `CC1(C)CC(=O)C=C(NCc2nnc(Nc3ccccc3)s2)C1` as the molecule, how does the Activity [1] read?
Its Activity is 45.2%.

And the Activity [2]?
The Activity was 49%.

How did the Activity [3] turn out when `CC1(C)CC(=O)C=C(NCC(=O)NNC(=S)Nc2ccccc2)C1` was run?
The Activity was 54.84%.

And the Activity [1]?
The Activity was 18.8%.

And the Activity [2]?
Its Activity is 39.6%.

For `CCOC(=O)CN1C2=C(C(=O)CC(C)(C)C2)C(c2ccc(Br)cc2)C2=C1CC(C)(C)CC2=O`, which Activity [3] is on record?
The Activity was 49.17%.

What about the Activity [1] of the same molecule?
Its Activity is 47.1%.

What about the Activity [2] of the same molecule?
Its Activity is 52.8%.

Which Activity [1] does the source give for `CC1(C)CC(=O)C=C(NCC(=O)N/N=C\c2ccc(Cl)cc2)C1` here?
Its Activity is 57.5%.

What about the Activity [2] of the same molecule?
Its Activity is 60.3%.

What does the source list for `CCOC(=O)CN1C2=C(C(=O)CC(C)(C)C2)C(c2ccc(OC)cc2)C2=C1CC(C)(C)CC2=O`?
Activity [3]: 37.99%; Activity [1]: 24.5%; Activity [2]: 45.2%

Which Activity [3] does the source give for `CC1(C)CC(=O)C=C(NCC(=O)N/N=C\c2ccc(O)cc2)C1` here?
The Activity was 40.32%.

And the Activity [1]?
Its Activity is 9.4%.

And the Activity [2]?
Its Activity is 15%.

Which Activity [3] does the source give for `CCOC(=O)CN1C2=C(C(=O)CC(C)(C)C2)C(c2ccccc2)C2=C1CC(C)(C)CC2=O` here?
Its Activity is 3.32%.

What about the Activity [1] of the same molecule?
The Activity was 37.7%.

And the Activity [2]?
The Activity was 60.3%.

Which Activity [3] does the source give for `CC1(C)CC(=O)C=C(NCC(=O)NN)C1` here?
Its Activity is 57.4%.

And the Activity [1]?
The Activity was 33.9%.

And the Activity [2]?
The Activity was 34.9%.

Which Activity [3] does the source give for `CC1(C)CC(=O)C=C(NCC(=O)N/N=C\c2ccc(Br)cc2)C1` here?
Its Activity is 40.06%.

What about the Activity [1] of the same molecule?
The Activity was 43.3%.

And the Activity [2]?
The Activity was 27.3%.

Which Activity [3] does the source give for `CCOC(=O)CN1C2=C(C(=O)CC(C)(C)C2)C(c2ccc(Cl)cc2)C2=C1CC(C)(C)CC2=O` here?
The Activity was 54.14%.

And the Activity [1]?
Its Activity is 30.1%.

What about the Activity [2] of the same molecule?
The Activity was 47.1%.

For `CCOC(=O)CNC1=CC(=O)CC(C)(C)C1`, which Activity [3] is on record?
The Activity was 50%.

What about the Activity [1] of the same molecule?
Its Activity is 5.6%.

And the Activity [2]?
Its Activity is 15%.

What does the source list for `CC1(C)CC(=O)C=C(NCC(=O)NNC(=O)NCCCl)C1`?
Activity [3]: 58.29%; Activity [1]: 42.4%; Activity [2]: 40.5%

`CC1(C)CC(=O)C=C(NCc2nnc(S)n2-c2ccccc2)C1` was tested. Which Activity [3] did it give?
Its Activity is 35.64%.

What about the Activity [1] of the same molecule?
Its Activity is 28.3%.

What about the Activity [2] of the same molecule?
Its Activity is 30.1%.

Which Activity [3] does the source give for `CCOC(=O)CN1C2=C(C(=O)CC(C)(C)C2)C(c2ccc(O)cc2)C2=C1CC(C)(C)CC2=O` here?
Its Activity is 54.7%.

What about the Activity [1] of the same molecule?
The Activity was 30.1%.

And the Activity [2]?
The Activity was 48.1%.

`NC12CC3CC(CC(C3)C1)C2` [AMANTADINE] was tested. Which Activity [1] did it give?
The Activity was 30.1%.

What about the Activity [2] of the same molecule?
Its Activity is 45.2%.
